High-throughput results as filed in PubChem.
PKD1 inh: PKD1 (human) kinase inhibition. Q15139. PKD1 kinase fluorescence polarization assay. inhibition, % (concentration not given with the values). 0.056% of 200,000 active; in the data active = inhibition above about 50%
PHOSPHO1 inh: PHOSPHO1 (human) inhibition | Q8TCT1 | recombinant PHOSPHO1, absorbance phosphatase assay | inhibition, % at 13.3 µM | 1.1% of 290,000 active; in the data active = inhibition above about 60%
ABCB1 block: inhibitors of human ABCB1 transporter, ABCG2 counter-screen. inhibition, % at 6.6 µM. CCRF-Adr cells, JC-1 efflux, flow cytometry. AID 1326. P08183. 0.067% of 190,000 active; in the data active = inhibition above about 40%;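 note: higher value means more JC-1 retained so stronger ABCB1 efflux block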
p47phox inh: inhibitors of human p47phox binding; p47phox/p22phox peptide binding, fluorescence polarization, 2 h; 0.53% of 220,000 active; AID 1274; P14598; inhibition, % at 24.7 µM;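 active = inhibition above about 30%, limit read from the data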
HSV augment: increases HSV replication in cells; HSV replication augmentation in cells, fold increase; maximum fold increase; 0.005% of 220,000 active; AID 1956; in the data active = maximum fold increase above about 1.5; tested in PC3 cells
ABCG2 block: blocks JC-1 efflux by human ABCG2 transporter | Q9UNQ0 | IgMXP3 cells, flow cytometry | inhibition, % at 6.6 µM | 0.1% of 190,000 active | AID 1325;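 active = inhibition above 80%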
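material = IgMXP3 (ABCG2) plus far-red-tagged CCRF-Adr (ABCB1) cells | amount = 3 million cells/mL, equal mix of both lines | also added = JC-1 transporter substrate | dosing = one concentration, 6.6 µM final | schedule = 10 min at 25 °C | measured by = flow cytometric JC-1 green MFI at 530 nm | read-out basis = percent efflux inhibition, scaled nicardipine 100% to DMSO 0%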
ABCB1 confirm: confirmation of human ABCB1 transporter inhibitors, ABCG2 counter-screen; shares compounds with ABCG2 block; CCRF-Adr cells, JC-1 efflux, flow cytometry; inhibition, % at 6.6 µM; 7% of 270 active;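 active = inhibition of pump activity above 50%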
ABCG2 single pt: inhibits human ABCG2 efflux, confirmed at single point; shares compounds with ABCG2 block; IgMXP3 cells, JC-1 efflux, flow cytometry; inhibition, % at 6.6 µM; 6% of 270 active;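 active = inhibition above 50%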
IgMXP3 fluor: compound fluoresces at 488/530 nm in IgMXP3 cells | fluorescence at 6.6 µM | compound autofluorescence 488/530 nm, flow; stronger effect = higher value | shares compounds with ABCG2 block | 30% of 270 active;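 active = fluorescence in ABCG2-expressing cells above the plate's control-well mean plus 3 SD, cut at about 15 in these data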
CCRF-Adr fluor: CCRF-Adr autofluorescence flag for ABCB1 confirmation. shares compounds with ABCG2 block. CCRF-Adr cells, compound autofluorescence 488/530 nm, flow cytometry; stronger effect = higher value. fluorescence at 6.6 µM. 30% of 270 active. AID 1483;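 active = fluorescence beyond the plate control mean plus 3 SD, with a fluorescence-to-maximum score over 2, cut at about 25 in these data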
Each line names hits and unclear results; the compound was inactive in the other large screens (follow-up assays come after a bar, where shown). Sampled rows, rich in hits. Any-hit rate of the full collection: about 1.6%.

Cc1nc2cc(-c3cccc(F)c3)nn2c(N2CCN(C(=O)c3ccco3)CC2)c1C	ABCB1 block 63, ABCG2 block 91 (no result: HSV augment) | ABCB1 confirm 52 | ABCG2 single pt 50 | IgMXP3 fluor inactive | CCRF-Adr fluor inactive
Cc1ccc(-c2nc3cccnc3o2)cc1NC(=O)COc1ccc(C(C)(C)C)cc1	none
COc1ccc(CN2C(=O)CC(C(=O)NCCc3ccc(S(N)(=O)=O)cc3)SC2=Nc2ccccc2)cc1 (stereo not drawn)	none
CCOc1ccc(-c2n[nH]c(=S)o2)cc1	none
O=C(Cc1n[nH]c(=O)c2ccccc12)NC(c1ccccc1)c1ccccc1	none (no result: PKD1 inh, ABCB1 block, ABCG2 block)
O=C(CCCCCn1c(=S)[nH]c2ccc(Br)cc2c1=O)NCC1CCCO1 (stereo not drawn)	ABCG2 block 81 | ABCB1 confirm inactive | ABCG2 single pt inactive | IgMXP3 fluor 15 | CCRF-Adr fluor 72
O=C(c1ccco1)N1CCN(C(=O)c2ccc(CS(=O)c3ccc(Cl)cc3)o2)CC1 (stereo not drawn)	none (no result: PKD1 inh, ABCB1 block, p47phox inh, HSV augment, ABCG2 block)
C/C(=N\NC(=O)C(N)=O)c1cccc(C(F)(F)F)c1	none
O=S(=O)(c1ccc(Cl)cc1)N1CCN=C1SCc1ccc(Cl)c(Cl)c1	ABCG2 block 86 | ABCB1 confirm inactive | ABCG2 single pt inactive | IgMXP3 fluor inactive | CCRF-Adr fluor inactive
COC(=O)[C@@H]1CC[C@H](C)[C@@H](c2ccc(C)cc2)N1C(=O)c1ccc(/C=N/O[C@@H](C)c2cn([C@H](CO)Cc3ccccc3)nn2)cc1	ABCB1 block 42 (no result: HSV augment) | ABCB1 confirm inactive | ABCG2 single pt inactive | IgMXP3 fluor inactive | CCRF-Adr fluor inactive
Cc1ccccc1NS(=O)(=O)c1cc(C(N)=O)ccc1C	none
O=C(N=Nc1c(O)[nH]c2ccccc12)c1ccco1	none
CCOC(=O)c1c(NC(=O)CSc2ncccn2)sc2c1CCN(Cc1ccccc1)C2	ABCB1 block 48 | ABCB1 confirm 67 | ABCG2 single pt inactive | IgMXP3 fluor 47 | CCRF-Adr fluor 109
COCCOC(=O)C1=C(C)OC(N)=C(C#N)C1c1cc2cccc(C)c2nc1Cl (stereo not drawn)	none
COc1ccc(Cc2nc3c4c(ncn3n2)Oc2ccc3ccccc3c2C4c2ccc(OC)c(OC)c2)cc1 (stereo not drawn)	none | ABCB1 confirm inactive | ABCG2 single pt inactive | IgMXP3 fluor inactive | CCRF-Adr fluor inactive
Cc1ccc(COn2c(-c3ccc(Cl)cc3)nc3ccc([N+](=O)[O-])cc32)cc1	none
